According to PMC8015125 (ACS Omega, 2021):

Tests used:
PC3 cell line = assay: MTT assay on PC3; assay type: cell-based, human; details: 24 h treatment
How it was run: (§1)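 Cells were grown in RPMI or DMEM with 10% FBS, penicillin and streptomycin at 37 °C under 5% CO2. They were seeded at 1 × 10^4 cells/well and exposed 24 h later for 24 h to the test compound at different concentrations (complexes 0–100 μM). After two PBS washes, 0.5 mg mL–1 MTT was added for 3–4 h at 37 °C. Formazan was dissolved in extraction buffer and OD read at 570 nm. % survival was taken relative to untreated cells (100%) to give IC50. Ratios were BPH1/PC3 and WI-38/A549 IC50.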

BPH1 cell line = assay: MTT assay on BPH1; assay type: cell-based, human; details: read-out: IC50 BPH1, 24 h treatment
How it was run: as §1

A549 cell line = assay: MTT assay on A549; assay type: cell-based; details: read-out: IC50 A549, 24 h treatment
How it was run: as §1

[1] = system: WI-38 lung fibroblast cells; assay: MTT assay on WI-38; assay type: cell-based; details: read-out: IC50 WI-38, 24 h treatment
How it was run: as §1

Q: With N.N.[Cl][Pt][Cl] [cisplatin, reference compound] as the molecule, how does the “R1 = IC50 ratio of BPH1 cells to PC3 cells” value (PC3 cell line) read?
A: 1.4

Q: And the IC50 (PC3 cell line; read-out: IC50 PC3, MTT)?
A: 5.4 ± 1.93 µM

Q: What about the IC50 (BPH1 cell line) of the same molecule?
A: 8 ± 1.03 µM

Q: What about the IC50 (A549 cell line) of the same molecule?
A: 60.1 ± 2.43 µM

Q: And the IC50 [1]?
A: 66.5 ± 2.12 µM
